# Experimental data pooled from the literature.
# Each line is one published result; the experiments were not run side by side.
# CYP2C19: Cytochrome P450 2C19 (CYP2C19, Homo sapiens, UniProt P33261)
Structure (SMILES),tested on,test,test system,setting,measurement,result
N=C(N)NCc1ccc(NC(=O)c2ccc(C(=O)Nc3ccc(C4=CCN(C(=N)N)CC4)cn3)cc2)cc1,NIH3T3,"cell growth or viability, MTS",,24 h,CC50,544 µM
C=CC(=O)N1CC2CC(n3nc(-c4ccc(C(=O)Nc5ccccn5)cc4)c4c(N)ncnc43)CC2C1 (stereo not drawn),,,"male Wistar rat, plasma","oral, 10 mg/kg",Tmax,2 h
COC(=O)C1CCN(C(=O)c2ccc(SCc3cnc4nc(N)nc(N)c4n3)nc2)CC1,CYP2C19,"enzyme activity, inhibitor, luciferase",,10 µM,inhibition,-2.45%
C[C@@H]1C[C@@H](c2ccc(Br)cc2)c2c(cc3ccccn23)C(=O)O1 (racemic),HFF-1,"cell growth or viability, resazurin",,72 h,CC50,> 100 µM
N=C(N)NCc1ccc(NC(=O)c2ccc(C(=O)Nc3ccc(C4=CCN(C(=N)N)CC4)cc3)nc2)cc1,NIH3T3,"cell growth or viability, MTS",,24 h,CC50,> 117 µM
[11CH3]Oc1cccc(CCc2cc(O)c(=O)[nH]n2)c1,"ATP-dependent translocase ABCB1 (Abcb1a, Mus musculus, UniProt P21447)",,"mouse, brain",30 min,tracer uptake,0.23 %ID/g
COC(=O)C1CCN(C(=O)c2ccc(N(CCO)Cc3cnc4nc(N)nc(N)c4n3)cc2)CC1,CYP2C19,"enzyme activity, inhibitor, luciferase",,10 µM,inhibition,-24.5%
COc1cc2c3c(n(CCCN4CCOCC4)c(=O)c2cc1OC)-c1cc2c(cc1C3=O)OCO2,,,"female beagle dog, plasma","intravenous, 10 mg/m², infusion",Cmax,75.7 ng/mL
COC(=O)C1CCN(C(=O)c2ccc(NCc3cnc4nc(N)nc(N)c4n3)cn2)CC1,CYP2C19,"enzyme activity, inhibitor, luciferase",,10 µM,inhibition,-1.34%
C[C@@H](Cn1ccc(-c2ccc(C#N)c(Cl)c2)n1)NC(=O)c1cc([C@@H](C)O)[nH]n1,"UDP-glucuronosyltransferase 1A4 (UGT1A4, Homo sapiens, UniProt P22310)","enzyme activity, inhibitor","human, liver microsomes",,IC50,> 100 µM
COC(=O)C1CCN(C(=O)c2ccc(N(Cc3ccccc3)Cc3cnc4nc(N)nc(N)c4n3)cc2)CC1,CYP2C19,"enzyme activity, inhibitor, luciferase",,10 µM,inhibition,107%
N=C(N)N1CC=C(c2coc(C(=O)Nc3ccc(C4=CCN(C(=N)N)CC4)c(F)c3)c2)CC1,NIH3T3,"cell growth or viability, MTS",,24 h,CC50,68 µM
